Laboratory results: ChEMBL document CHEMBL4196055, “Synthesis and biological evaluation of α-santonin derivatives as anti-hepatoma agents” (Eur J Med Chem, 2018)

Assays:
[1] = system: HepG2; experiment: Antiproliferative activity against human HepG2 cells at 10 uM after 24 hrs by CCK-8 assay relative to control; type: functional
Method in brief: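 HepG-2 grown in DMEM with 10% FBS and penicillin/streptomycin (37 °C, 5% CO2). Seeded 2 × 10^5 cells/well for 24 h, then given a single 10 μM dose or 1% DMSO vehicle for 24 h. CCK-8 reagent for 1 h, A450 read, and percent inhibition calculated against untreated control cells.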

[2] = system: HepG2; experiment: Antiproliferative activity against human HepG2 cells after 24 hrs by CCK-8 assay; type: functional, cell-based; conditions: HepG2, 24 h
Method in brief: (§1)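 Cells in 10% FBS medium with penicillin/streptomycin at 37 °C, 5% CO2; HepG-2 in DMEM, QGY-7703, SMMC-7721 and QSG-7701 in RPMI 1640. Seeded 2 × 10^5 cells/well, grown 24 h, then exposed to five concentrations of compound or 1% DMSO vehicle for 24 h. CCK-8 added for 1 h, absorbance read at 450 nm; IC50 derived from the 5-dose data.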

[3] = system: QGY-7703; experiment: Antiproliferative activity against human QGY7703 cells after 24 hrs by CCK-8 assay; type: functional, cell-based; conditions: QGY-7703, 24 h; method in brief: as §1
[4] = system: SMMC-7721; experiment: Antiproliferative activity against human SMMC7721 cells after 24 hrs by CCK-8 assay; type: functional, cell-based; conditions: SMMC-7721, 24 h; method in brief: as §1
[5] = Antiproliferative activity against human QSG7701 cells after 24 hrs by CCK-8 assay; type: cell-based; conditions: QSG7701, 24 h; method in brief: as §1
[6] = system: QGY-7703; experiment: Induction of apoptosis in human QGY7703 cells assessed as increase in cleaved PARP level after 24 hrs by Western blot analysis; type: functional, cell-based
Method in brief: (§2)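 QGY-7703 cells subcultured for 24 h, then given compound for 24 h, with DMSO as control. Lysates in buffer with protease inhibitors, protein measured by BCA, equal amounts run on 10% SDS-PAGE and moved to PVDF. Blocked in 5% milk, probed overnight at 4 °C for PARP, cleaved caspase 3, pro-caspase 3 and pro-caspase 9 (1:1000), with GAPDH loading control. IRDye secondaries, densitometry reported as grayscale values.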

[7] = system: QGY-7703; experiment: Induction of apoptosis in human QGY7703 cells assessed as early apoptotic cells at 5 uM after 24 hrs by Annexin-V FITC/propidium iodide staining based flow cytometric analysis (reference value: 0.8 to 1%); type: functional
Method in brief: (§3)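 Assay in QGY-7703 cells kept in RPMI 1640 with 10% FBS. Seeded at 5 × 10^5 cells/well for 24 h, then treated for 24 h with 5, 10 or 15 μM compound, DMSO as control. Annexin V-FITC/PI staining for 15 min at room temperature in the dark, then immediate flow cytometry to count the apoptotic fractions.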

[8] = system: QGY-7703; experiment: Induction of apoptosis in human QGY7703 cells assessed as increase in cleaved caspase 3 level after 24 hrs by Western blot analysis; type: functional, cell-based; method in brief: as §2
[9] = system: QGY-7703; experiment: Induction of apoptosis in human QGY7703 cells assessed as decrease in pro-caspase 9 level after 24 hrs by Western blot analysis; type: functional, cell-based; method in brief: as §2
[10] = system: QGY-7703; experiment: Induction of apoptosis in human QGY7703 cells assessed as late apoptotic cells at 5 uM after 24 hrs by Annexin-V FITC/propidium iodide staining based flow cytometric analysis (reference value: 4.1 to 4.3%); type: functional; method in brief: as §3
[11] = system: QGY-7703; experiment: Induction of apoptosis in human QGY7703 cells assessed as necrotic cells at 5 uM after 24 hrs by Annexin-V FITC/propidium iodide staining based flow cytometric analysis (reference value: 0.6 to 0.7%); type: functional; method in brief: as §3
[12] = system: QGY-7703; experiment: Induction of apoptosis in human QGY7703 cells assessed as viable cells at 5 uM after 24 hrs by Annexin-V FITC/propidium iodide staining based flow cytometric analysis (reference value: 94.2 to 94.3%); type: functional; conditions: QGY-7703, 24 h, read-out: Activity; method in brief: as §3
[13] = system: QGY-7703; experiment: Induction of apoptosis in human QGY7703 cells assessed as early apoptotic cells at 10 uM after 24 hrs by Annexin-V FITC/propidium iodide staining based flow cytometric analysis (reference value: 0.8 to 1%); type: functional; method in brief: as §3
[14] = system: QGY-7703; experiment: Induction of apoptosis in human QGY7703 cells assessed as late apoptotic cells at 10 uM after 24 hrs by Annexin-V FITC/propidium iodide staining based flow cytometric analysis (reference value: 4.1 to 4.3%); type: functional; method in brief: as §3
[15] = system: QGY-7703; experiment: Induction of apoptosis in human QGY7703 cells assessed as necrotic cells at 10 uM after 24 hrs by Annexin-V FITC/propidium iodide staining based flow cytometric analysis (reference value: 0.6 to 0.7%); type: functional; method in brief: as §3
[16] = system: QGY-7703; experiment: Induction of apoptosis in human QGY7703 cells assessed as viable cells at 10 uM after 24 hrs by Annexin-V FITC/propidium iodide staining based flow cytometric analysis (reference value: 94.2 to 94.3%); type: functional; conditions: QGY-7703, 24 h, read-out: Activity; method in brief: as §3
[17] = system: QGY-7703; experiment: Induction of apoptosis in human QGY7703 cells assessed as early apoptotic cells at 15 uM after 24 hrs by Annexin-V FITC/propidium iodide staining based flow cytometric analysis (reference value: 0.8 to 1%); type: functional; method in brief: as §3
[18] = system: QGY-7703; experiment: Induction of apoptosis in human QGY7703 cells assessed as late apoptotic cells at 15 uM after 24 hrs by Annexin-V FITC/propidium iodide staining based flow cytometric analysis (reference value: 4.1 to 4.3%); type: functional; method in brief: as §3
[19] = system: QGY-7703; experiment: Induction of apoptosis in human QGY7703 cells assessed as necrotic cells at 15 uM after 24 hrs by Annexin-V FITC/propidium iodide staining based flow cytometric analysis (reference value: 0.6 to 0.7%); type: functional; method in brief: as §3
[20] = system: QGY-7703; experiment: Induction of apoptosis in human QGY7703 cells assessed as viable cells at 15 uM after 24 hrs by Annexin-V FITC/propidium iodide staining based flow cytometric analysis (reference value: 94.2 to 94.3%); type: functional; conditions: QGY-7703, 24 h, read-out: Activity; method in brief: as §3

| Structure (SMILES) | Activity [1] | IC50 [2] | IC50 [3] | IC50 [4] | IC50 [5] | Activity [6] | Activity [7] | Activity [8] | Activity [9] | Activity [10] | Activity [11] | viability at 5 µM [12] | Activity [13] | Activity [14] | Activity [15] | viability at 10 µM [16] | Activity [17] | Activity [18] | Activity [19] | viability at 15 µM [20] |
| --- | --- | --- | --- | --- | --- | --- | --- | --- | --- | --- | --- | --- | --- | --- | --- | --- | --- | --- | --- | --- |
| C=C1C(=O)O[C@@H]2C3=C(C)[C@@H](OC(=O)c4ccc(Cl)cc4)CC3[C@](C)(OC(C)=O)CC[C@@H]12 (stereo partly specified) | 72.69% | 7.1 µM | 10.1 µM | 4.24 µM | 46.9 µM | Dose-dependent effect | 20.6% | Dose-dependent effect | Dose-dependent effect | 1.7% | 0% | 77.7% | 15.5% | 20.6% | 0.3% | 63.6% | 24.4% | 63.4% | 0.6% | 11.6% |
| C=C1C(=O)O[C@@H]2C3=C(C)[C@@H](OC(=O)/C=C/c4ccc(Cl)cc4)CC3[C@](C)(OC(C)=O)CC[C@@H]12 (stereo partly specified) | 62.92% | 7.51 µM | 3.06 µM | 4.08 µM | > 100 µM | Dose-dependent effect | 16.6% | Dose-dependent effect | Dose-dependent effect | 1.8% | 0% | 81.6% | 11.3% | 18.8% | 0.2% | 69.7% | 38.1% | 31.7% | 0.5% | 29.6% |
| O=c1[nH]cc(F)c(=O)[nH]1 [FLUOROURACIL] | 50.58% | – | 14.2 µM | 12.5 µM | 6.92 µM | – | 10.7% | – | – | 0.9% | 0% | 88.4% | 12.6% | 11.1% | 0.1% | 76.3% | 23% | 35.5% | 0.4% | 41.1% |
